Active and inactive are the calls of the source. The rule behind the calls is not given here.
Legend:
[1] = target: T1, Tyrosine-protein phosphatase non-receptor type 1 (Homo sapiens, UniProt P18031); assay: Inhibition of human PTP1B using p-nitrophenol phosphate as substrate incubated for 35 mins prior to substrate addition measured after 30 mins by spectrophotometry
T1 sequence (P18031 whole entry): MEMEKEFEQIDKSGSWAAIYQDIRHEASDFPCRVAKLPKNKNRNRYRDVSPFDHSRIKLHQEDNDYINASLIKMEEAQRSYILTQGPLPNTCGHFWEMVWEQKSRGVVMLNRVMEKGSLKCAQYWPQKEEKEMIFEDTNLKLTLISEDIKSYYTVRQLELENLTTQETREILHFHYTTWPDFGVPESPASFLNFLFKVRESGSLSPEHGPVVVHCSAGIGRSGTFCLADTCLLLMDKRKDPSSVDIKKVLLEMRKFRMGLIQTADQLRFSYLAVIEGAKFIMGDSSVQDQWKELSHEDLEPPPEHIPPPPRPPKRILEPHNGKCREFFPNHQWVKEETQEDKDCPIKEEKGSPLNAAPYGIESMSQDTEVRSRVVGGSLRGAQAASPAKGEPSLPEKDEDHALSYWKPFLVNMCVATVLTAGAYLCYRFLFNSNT
In short: (§1)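 Recombinant human phosphatase, expressed and purified, in 20 mM MOPS pH 7.2 with 50 mM NaCl. Preincubated with inhibitor at various concentrations for 35 min at 37 °C. p-NPP (0.1 M stock) added and reaction run about 30 min, then stopped with 2 M NaOH.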

[2] = target: T2, Tyrosine-protein phosphatase non-receptor type 2 (Homo sapiens, UniProt P17706); assay: Inhibition of human TCPTP using p-nitrophenol phosphate as substrate incubated for 35 mins prior to substrate addition measured after 30 mins by spectrophotometry; in short: as §1
T2 sequence (P17706 whole entry): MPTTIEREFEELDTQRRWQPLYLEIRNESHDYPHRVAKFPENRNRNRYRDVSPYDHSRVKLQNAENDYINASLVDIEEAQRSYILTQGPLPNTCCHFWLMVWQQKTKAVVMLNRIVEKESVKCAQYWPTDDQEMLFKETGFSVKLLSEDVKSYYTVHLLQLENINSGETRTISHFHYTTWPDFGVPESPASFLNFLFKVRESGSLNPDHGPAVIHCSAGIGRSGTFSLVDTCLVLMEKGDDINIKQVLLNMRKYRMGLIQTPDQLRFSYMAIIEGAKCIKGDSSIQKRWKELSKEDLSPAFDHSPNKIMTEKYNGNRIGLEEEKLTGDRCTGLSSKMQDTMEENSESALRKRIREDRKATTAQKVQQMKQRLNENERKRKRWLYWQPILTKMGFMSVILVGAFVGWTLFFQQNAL

[3] = target: T3, Tyrosine-protein phosphatase non-receptor type 9 (Homo sapiens, UniProt P43378); assay: Inhibition of human PTP-MEG2 using p-nitrophenol phosphate as substrate incubated for 35 mins prior to substrate addition measured after 30 mins by spectrophotometry; in short: as §1
T3 sequence (P43378 whole entry): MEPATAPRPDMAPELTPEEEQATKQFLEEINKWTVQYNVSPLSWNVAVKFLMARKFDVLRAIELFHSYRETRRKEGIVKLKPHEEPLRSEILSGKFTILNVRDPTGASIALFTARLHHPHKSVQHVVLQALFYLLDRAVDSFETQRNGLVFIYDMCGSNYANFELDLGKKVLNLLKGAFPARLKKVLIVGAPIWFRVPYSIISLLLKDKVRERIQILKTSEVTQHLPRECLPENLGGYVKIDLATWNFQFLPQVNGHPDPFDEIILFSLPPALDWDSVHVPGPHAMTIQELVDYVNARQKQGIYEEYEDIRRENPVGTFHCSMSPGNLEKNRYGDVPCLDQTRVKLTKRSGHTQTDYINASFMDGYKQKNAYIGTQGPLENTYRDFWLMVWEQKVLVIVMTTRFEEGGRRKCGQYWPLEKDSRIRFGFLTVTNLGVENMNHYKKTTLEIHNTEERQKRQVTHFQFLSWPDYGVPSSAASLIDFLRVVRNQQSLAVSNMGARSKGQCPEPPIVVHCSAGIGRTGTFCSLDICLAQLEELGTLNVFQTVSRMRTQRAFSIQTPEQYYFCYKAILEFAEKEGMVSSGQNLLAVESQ

[4] = target: Tyrosine-protein phosphatase non-receptor type 6 (Homo sapiens, UniProt P29350); assay: Inhibition of human SHP1 using p-nitrophenol phosphate as substrate incubated for 35 mins prior to substrate addition measured after 30 mins by spectrophotometry; in short: as §1
Tyrosine-protein phosphatase non-receptor type 6, sequence (P29350 whole entry): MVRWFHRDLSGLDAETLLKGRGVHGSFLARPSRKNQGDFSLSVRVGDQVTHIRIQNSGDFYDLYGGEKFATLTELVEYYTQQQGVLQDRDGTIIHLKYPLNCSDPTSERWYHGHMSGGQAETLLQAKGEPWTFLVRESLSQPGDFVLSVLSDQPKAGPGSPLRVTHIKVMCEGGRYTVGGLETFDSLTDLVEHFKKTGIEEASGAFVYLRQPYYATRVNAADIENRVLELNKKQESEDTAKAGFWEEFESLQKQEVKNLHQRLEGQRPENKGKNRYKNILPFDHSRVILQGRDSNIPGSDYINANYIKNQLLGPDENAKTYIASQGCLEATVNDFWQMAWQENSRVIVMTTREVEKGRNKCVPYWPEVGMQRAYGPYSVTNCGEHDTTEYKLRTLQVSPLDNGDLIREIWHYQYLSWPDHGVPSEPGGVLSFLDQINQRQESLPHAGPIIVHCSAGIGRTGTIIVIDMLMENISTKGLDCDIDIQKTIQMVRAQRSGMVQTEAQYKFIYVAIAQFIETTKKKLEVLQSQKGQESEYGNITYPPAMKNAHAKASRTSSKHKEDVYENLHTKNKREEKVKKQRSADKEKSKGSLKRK

[5] = target: T4, Tyrosine-protein phosphatase non-receptor type 11 (Homo sapiens, UniProt Q06124); assay: Inhibition of human SHP2 using p-nitrophenol phosphate as substrate incubated for 35 mins prior to substrate addition measured after 30 mins by spectrophotometry; in short: as §1
T4 sequence (Q06124 whole entry): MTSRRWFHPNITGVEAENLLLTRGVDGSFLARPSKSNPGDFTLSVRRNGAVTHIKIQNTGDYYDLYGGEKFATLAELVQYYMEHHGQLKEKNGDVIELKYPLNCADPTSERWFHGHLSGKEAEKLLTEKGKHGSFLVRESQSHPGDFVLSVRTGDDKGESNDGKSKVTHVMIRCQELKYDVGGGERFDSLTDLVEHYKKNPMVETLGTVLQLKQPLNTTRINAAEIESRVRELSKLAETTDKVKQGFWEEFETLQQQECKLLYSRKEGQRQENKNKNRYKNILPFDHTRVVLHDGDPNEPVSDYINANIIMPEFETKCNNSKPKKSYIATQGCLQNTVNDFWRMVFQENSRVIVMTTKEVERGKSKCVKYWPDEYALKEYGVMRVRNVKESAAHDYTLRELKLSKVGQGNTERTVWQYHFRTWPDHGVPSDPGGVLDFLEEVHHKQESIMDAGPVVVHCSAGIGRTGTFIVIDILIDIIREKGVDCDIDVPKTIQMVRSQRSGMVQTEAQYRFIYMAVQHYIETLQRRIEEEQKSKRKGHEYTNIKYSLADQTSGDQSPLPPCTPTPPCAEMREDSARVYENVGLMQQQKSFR

[6] = target: T5, Tyrosine-protein phosphatase non-receptor type 1 (Homo sapiens) (UniProt P18031)
T5 sequence (whole entry): T1 sequence (P18031 whole entry)

[7] = system: HepG2; assay: Cytotoxicity against human HepG2 cells after 48 hrs by MTT assay; type: functional, cell-based
In short: (§2)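 HepG2 or MCF7 cells in DMEM with 10% FBS and penicillin/streptomycin, 37 °C, 5% CO2. Plated overnight, then exposed to a range of concentrations for 48 h with DMSO held at 1.0% in samples and control. MTT (5 mg/mL stock) added for 4 h at 37 °C, formazan dissolved in DMSO, OD read at 490 nm. Viability % = T/C × 100, averaged over six wells.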

[8] = system: MCF7; assay: Cytotoxicity against human MCF7 cells after 48 hrs by MTT assay; type: functional, cell-based; in short: as §2
[9] = system: HepG2; assay: Induction of apoptosis in human HepG2 cells at 50 uM after 48 hrs by AnnexinV-FITC/PI flow cytometric analysis; type: functional, cell-based
In short: (§3)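 HepG2 cells exposed to 50, 100 or 300 μM for 48 h. Harvested, washed twice in ice-cold 0.85% NaCl, then resuspended in binding buffer with Annexin V-FITC and PI. Stained 15 min in the dark at room temperature and analysed by flow cytometry within 1 h. Viable, early/late apoptotic and necrotic fractions quantified from annexin V binding and PI uptake; mean ± SD, n = 3.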

[10] = system: HepG2; assay: Induction of apoptosis in human HepG2 cells assessed as apoptotic cells at 100 uM after 48 hrs by AnnexinV-FITC/PI flow cytometric analysis; type: functional; in short: as §3
[11] = system: HepG2; assay: Induction of necrosis in human HepG2 cells assessed as necrotic cells at 100 uM after 48 hrs by AnnexinV-FITC/PI flow cytometric analysis; type: functional; in short: as §3
[12] = system: HepG2; assay: Induction of apoptosis in human HepG2 cells assessed as apoptotic cells at 300 uM after 48 hrs by AnnexinV-FITC/PI flow cytometric analysis; type: functional; in short: as §3
[13] = system: HepG2; assay: Induction of necrosis in human HepG2 cells assessed as necrotic cells at 300 uM after 48 hrs by AnnexinV-FITC/PI flow cytometric analysis; type: functional
In short: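 HepG2 cells grown in DMEM with 10% FBS and penicillin/streptomycin at 37 °C under 5% CO2, then exposed for 48 h to three concentrations (50, 100, 300). Cells were washed twice in ice-cold 0.85% NaCl and stained with annexin V-FITC and PI in binding buffer for 15 min in the dark at room temperature. Flow cytometry within 1 h sorted necrotic cells by annexin V binding and PI uptake; mean ± SD, n = 3.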

[14] = target: T5, Tyrosine-protein phosphatase non-receptor type 1 (Homo sapiens); remark: listed apart in the source
[15] = target: T5, Tyrosine-protein phosphatase non-receptor type 1 (Homo sapiens); remark: listed apart in the source
[16] = target: T6, Tyrosine-protein phosphatase non-receptor type 9 (Homo sapiens) (UniProt P43378)
T6 sequence (whole entry): T3 sequence (P43378 whole entry)

SMILES: CCOP(=O)(O)C(N[C@@H](Cc1ccccc1)C(=O)O)c1ccccc1O (some centres not stated)
- IC50 [1]: > 10 mM
- IC50 [2]: > 10 mM
- IC50 [3]: > 10 mM
- IC50 [4]: > 10 mM
- IC50 [5]: > 10 mM

SMILES: CCOP(=O)(OCC)[C@H](Nc1ccc(Br)cc1)c1ccccc1O
- IC50 [1]: 0.0917 mM
- IC50 [2]: 0.0511 mM
- IC50 [3]: 0.173 mM
- IC50 [4]: > 10 mM
- IC50 [5]: > 10 mM
- Kic [6]: 96.3 µM

SMILES: CCOP(=O)(OCC)[C@H](Nc1ccc(Cl)cc1)c1ccccc1O
- IC50 [1]: 0.373 mM
- IC50 [2]: 0.627 mM
- IC50 [3]: 0.347 mM
- IC50 [4]: > 10 mM
- IC50 [5]: > 10 mM

SMILES: CCOP(=O)(O)C(N[C@@H](CS)C(=O)O)c1ccccc1O (some centres not stated)
- IC50 [1]: > 10 mM
- IC50 [2]: > 10 mM
- IC50 [3]: > 10 mM
- IC50 [4]: > 10 mM
- IC50 [5]: > 10 mM

SMILES: CCOP(=O)(O)C(NCC(=O)O)c1ccccc1O (configuration not stated)
- IC50 [1]: > 10 mM
- IC50 [2]: > 10 mM
- IC50 [3]: > 10 mM
- IC50 [4]: > 10 mM
- IC50 [5]: > 10 mM

SMILES: O=P(O)(O)[C@H](Nc1ccc(O)cc1)c1ccccc1O
- IC50 [1]: 0.00664 mM
- IC50 [2]: 0.0144 mM
- IC50 [3]: 0.16 mM
- IC50 [4]: > 10 mM
- IC50 [5]: > 10 mM
- Activity [7]: Dose-dependent effect
- Activity [8]: Dose-dependent effect
- Activity [9]: inactive
- Activity [10]: 7.2%
- Activity [11]: 1.9%
- Activity [12]: 69.7%
- Activity [13]: 22.7%
- Kic [6]: 4.4 µM
- Ka [14]: 2.23 ×10⁵ /M
- Ka [15]: 2.27 ×10⁵ /M

SMILES: CCOP(=O)(O)C(N[C@@H](CO)C(=O)O)c1ccccc1O (some centres not stated)
- IC50 [1]: 0.135 mM
- IC50 [2]: 0.123 mM
- IC50 [3]: 0.0686 mM
- IC50 [4]: 0.129 mM
- IC50 [5]: 0.191 mM
- Kic [16]: 102 µM

SMILES: CCOP(=O)(O)C(NCCCCCCNC(c1ccccc1O)P(=O)(O)OCC)c1ccccc1O (configuration not stated)
- IC50 [1]: > 10 mM
- IC50 [2]: > 10 mM
- IC50 [3]: > 10 mM
- IC50 [4]: > 10 mM
- IC50 [5]: > 10 mM

SMILES: CCOP(=O)(O)C(N[C@@H](Cc1ccc(O)cc1)C(=O)O)c1ccccc1O (some centres not stated)
- IC50 [1]: > 10 mM
- IC50 [2]: > 10 mM
- IC50 [3]: > 10 mM
- IC50 [4]: > 10 mM
- IC50 [5]: > 10 mM

SMILES: CCOP(=O)(OCC)[C@H](Nc1ccc([N+](=O)[O-])cc1)c1ccccc1O
- IC50 [1]: 0.217 mM
- IC50 [2]: 0.239 mM
- IC50 [3]: 0.291 mM
- IC50 [4]: > 10 mM
- IC50 [5]: > 10 mM

SMILES: CCOP(=O)(O)C(N[C@H](C(=O)O)[C@@H](C)O)c1ccccc1O (some centres not stated)
- IC50 [1]: > 10 mM
- IC50 [2]: > 10 mM
- IC50 [3]: > 10 mM
- IC50 [4]: > 10 mM
- IC50 [5]: > 10 mM

SMILES: CCOP(=O)(O)C(NCCNC(c1ccccc1O)P(=O)(O)OCC)c1ccccc1O (configuration not stated)
- IC50 [1]: > 10 mM
- IC50 [2]: > 10 mM
- IC50 [3]: > 10 mM
- IC50 [4]: > 10 mM
- IC50 [5]: > 10 mM

SMILES: CCOP(=O)(O)C(N[C@@H](C)C(=O)O)c1ccccc1O (some centres not stated)
- IC50 [1]: > 10 mM
- IC50 [2]: > 10 mM
- IC50 [3]: > 10 mM
- IC50 [4]: > 10 mM
- IC50 [5]: > 10 mM

SMILES: CCOP(=O)(O)C(N[C@@H](Cc1cnc[nH]1)C(=O)O)c1ccccc1O (some centres not stated)
- IC50 [1]: 0.334 mM
- IC50 [2]: 0.178 mM
- IC50 [3]: > 10 mM
- IC50 [4]: 0.167 mM
- IC50 [5]: 0.21 mM

SMILES: CCOP(=O)(OCC)[C@H](Nc1ccccc1Cl)c1ccccc1O
- IC50 [1]: 0.137 mM
- IC50 [2]: 0.178 mM
- IC50 [3]: 0.146 mM
- IC50 [4]: > 10 mM
- IC50 [5]: > 10 mM

SMILES: CCOP(=O)(O)C(N[C@@H](Cc1c[nH]c2ccccc12)C(=O)O)c1ccccc1O (some centres not stated)
- IC50 [1]: > 10 mM
- IC50 [2]: > 10 mM
- IC50 [3]: > 10 mM
- IC50 [4]: > 10 mM
- IC50 [5]: > 10 mM

SMILES: CCOP(=O)(O)C(NCCCNC(c1ccccc1O)P(=O)(O)OCC)c1ccccc1O (configuration not stated)
- IC50 [1]: > 10 mM
- IC50 [2]: > 10 mM
- IC50 [3]: > 10 mM
- IC50 [4]: > 10 mM
- IC50 [5]: > 10 mM

From ChEMBL document CHEMBL1944565, “Exploration of α-aminophosphonate N-derivatives as novel, potent and selective inhibitors of protein tyrosine phosphatases” (Eur J Med Chem, 2012)
